Experimental data reported in ChEMBL document CHEMBL1143811, “Bis-acridines as lead antiparasitic agents: structure-activity analysis of a discrete compound library in vitro” (Antimicrob Agents Chemother, 2007).
In brackets after ≈: the same amount, converted by molar mass. Activity calls are given as the source filed them. The calls are words filed in the database; no cut-off is given here.

How the values were obtained:
Plasmodium falciparum [1] = assay: Antimicrobial activity against chloroquine-resistant Plasmodium falciparum W2 after 72 hrs; format: functional, organism-based; settings: W2, 72 h
MRC5 = assay: Toxicity against human MRC5 cells at 3.13 uM; format: cell-based; settings: mrc5, 3.13 µM
Leishmania major [2] = assay: Antileishmanial activity against Leishmania major MHOM/IL/81/FE/BNI amastigotes after 48 hrs at 1 uM; format: functional, organism-based
Outline: (§1)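 Peritoneal macrophages from BALB/c mice (6-8 wk) adhered 2 h at 37°C, infected 24 h with stationary-phase L. major promastigotes at 10:1 parasite:macrophage, washed, then exposed 48 h to compound at 0.0001 to 10 µM. Intracellular amastigotes stained with acridine orange/ethidium bromide and counted by fluorescence microscopy; percent amastigotes cleared versus DMSO-treated cultures; three repeats.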

Entamoeba histolytica = assay: Antimicrobial activity against Entamoeba histolytica HM1 IMSS trophozoites after 48 hrs; format: functional, organism-based; settings: 60 h, in the assay text read “60 hrs” for “48 hrs”
Outline: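 Trophozoites were grown axenically in TYI-S-33 with 10% bovine adult serum and seeded at ~10^4 cells/well. Compound (range up to 10 µM) was added to 48-h log-phase cultures, then incubated 60 h at 37°C under anaerobic conditions. Viability was read by CellTiter-Glo luminescence. EC50 came from quadruplicate wells in two independent experiments.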

HL-60 = assay: (§2) Cytotoxicity against human HL60 cells; format: cell-based; settings: Homo sapiens, HL-60
Outline: (§3)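 Bloodstream-form T. b. brucei in Baltz medium (~10^4/ml) and HL-60 cells in RPMI 1640 (~10^5/ml), both with 16.7% FBS, were exposed 48 h at 37°C in 5% CO2 to compound up to 10 µM in 1% final DMSO. Live cells were hemocytometer-counted, by motility (trypanosomes) or trypan blue exclusion (HL-60). EC50 was taken by regression versus DMSO cultures from three experiments. MIC was the lowest fully lethal concentration, judged microscopically.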

[3] = as §2; format: cell-based, HL-60; settings: human, HL-60 cells; read-out: MIC; outline: as §3
[4] = Selectivity index, ratio of MIC for HL60 cells to MIC for Trypanosoma brucei brucei clone 427-221a; format: functional, HL-60; outline: as §3
Plasmodium falciparum [5] = assay: Antimicrobial activity against chloroquine-sensitive Plasmodium falciparum 3D7 after 72 hrs; format: functional, organism-based; settings: 3D7, 72 h
[6] = Selectivity index, ratio of EC50 for HL60 cells to EC50 for Trypanosoma brucei brucei clone 427-221a; format: functional, HL-60; outline: as §3
[7] = tested on: Trypanosoma brucei brucei; assay: Antimicrobial activity against Trypanosoma brucei brucei clone 427-221a at 1.56 uM; format: functional
Trichomonas vaginalis = assay: Antimicrobial activity against Trichomonas vaginalis G3 assessed as parasite death at 10 uM after 24 hrs; format: functional
Outline: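 G3 strain grown in Diamond's medium at 37°C. Assay culture set up as 0.5 ml dense culture diluted into 5.0 ml complete medium. Compound at a final 10 µM for 24 h at 37°C. Motile cells counted by hemocytometer. Result is percent dead parasites relative to DMSO-treated cultures, from five separate experiments. Controls were untreated, DMSO and metronidazole.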

Plasmodium falciparum [8] = assay: Antimalarial activity against chloroquine-resistant Plasmodium falciparum FcB1R after 72 hrs; format: functional, organism-based
[9] = Cytotoxicity against BALB/c mouse peritoneal macrophages at 10 uM after 48 hrs hrs; format: cell-based; settings: macrophage
[10] = tested on: Trypanosoma brucei brucei; assay: Antimicrobial activity against Trypanosoma brucei brucei clone 427-221a after 48 hrs; format: functional, organism-based; outline: as §3
Leishmania donovani = assay: Antileishmanial activity against Leishmania donovani MHOM/SD/00/1S-2D promastigotes assessed as parasite death at 10 uM after 72 hrs; format: functional
Outline: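 Promastigotes seeded at 1.5 x 10^5 cells/ml in medium 199 with 10% heat-inactivated FBS. Compound added at a final 10 µM, in triplicate, in sealed flasks at 27°C for up to 7 days. Aliquots taken daily and viability read by CellTiter-Glo luminescence. Result given as percent reduction in viability relative to DMSO-treated cultures. Controls were K11777 or amphotericin B at 10 µM.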

Schistosoma mansoni = assay: Antimicrobial activity against Schistosoma mansoni assessed as worm vitality at 6 uM after 4 hrs; format: functional, organism-based
Outline: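 20-day-old worms were obtained by perfusion of BALB/c mice infected with 200 cercariae. About 20 worms/well were kept in Basch 169 with 10% bovine calf serum, preincubated 24 h at 37°C in 5% CO2, then exposed to 1, 3 or 6 µM. Vitality (feeding, flexing, gut peristalsis; death = nonmotile, shrunken, dark) was scored at 4 and 18 h in two experiments.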

Leishmania major [11] = assay: Antileishmanial activity against Leishmania major MHOM/IL/81/FE/BNI amastigotes after 48 hrs; format: functional, organism-based; outline: as §1

SMILES | EC50 (Plasmodium falciparum [1]) | Activity (MRC5) | Activity (Leishmania major [2]) | EC50 (Entamoeba histolytica) | EC50 (HL-60) | MCC [3] | Ratio [4] | EC50 (Plasmodium falciparum [5]) | Ratio EC50 [6] | Activity [7] | Activity (Trichomonas vaginalis) | EC50 (Plasmodium falciparum [8]) | Activity [9] | EC50 [10] | MIC [10] | Activity (Leishmania donovani) | Activity (Schistosoma mansoni) | EC50 (Leishmania major [11])
COc1ccc2nc3cc(Cl)ccc3c(NCCCCN(CCCNc3c4ccc(Cl)cc4nc4ccc(OC)cc34)C(=O)[C@H](C)NC(=O)OC(C)(C)C)c2c1 | 629 nM | 0% | inactive | 5000 nM | 1650 nM | 10 µM | 10 | 598 nM | 469 | 100% | 95% | 330 nM | Toxic | 3.5 nM | 1 µM (≈ 0.8 µg/mL) | 49% |  | 
COc1ccc2nc3cc(Cl)ccc3c(NCCNCCNc3c4ccc(Cl)cc4nc4ccc(OC)cc34)c2c1 | 791 nM | 100% | inactive | 5000 nM | 9470 nM | > 10 µM | >1 | 618 nM | 43 | 100% | 0% | 63 nM | Toxic | 218 nM | 10 µM (≈ 5.87 µg/mL) | 47% |  | 
COc1ccc2nc3cc(Cl)ccc3c(NCCCNCCCNCCCNc3c4ccc(Cl)cc4nc4ccc(OC)cc34)c2c1 | 147 nM |  |  | 5000 nM | 142 nM | 10 µM | 10 | 121 nM | 98 |  | 0% |  |  | 1.4 nM | 1 µM (≈ 0.672 µg/mL) | 73% | Active | 3000 nM
COc1ccc2nc3cc(Cl)ccc3c(NCCCCCCCCNc3c4ccc(Cl)cc4nc4ccc(OC)nc34)c2n1 | 69 nM |  | inactive | 5000 nM | 26300 nM | > 10 µM | >10 | 62 nM | 859 |  | 59% |  | Toxic | 31 nM | 1 µM (≈ 0.63 µg/mL) | 42% |  | 
C[C@@H]1[C@H](O)[C@@H](C)/C=C/C=C/C=C/C=C/C=C/C=C/C=C/[C@H](O[C@@H]2O[C@H](C)[C@@H](O)[C@H](N)[C@@H]2O)C[C@@H]2O[C@](O)(C[C@@H](O)C[C@@H](O)[C@H](O)CC[C@@H](O)C[C@@H](O)CC(=O)O[C@H]1C)C[C@H](O)[C@H]2C(=O)O [AMPHOTERICIN B] |  |  |  |  |  |  |  |  |  |  |  |  |  |  |  | 100% |  | 
COc1ccc2nc3cc(Cl)ccc3c(NCCCCNCCCNc3c4ccc(Cl)cc4nc4ccc(OC)nc34)c2n1 | 34 nM |  | inactive | 500 nM | 119 nM | 7 µM | 70 | 29 nM | 86 |  | 85% |  | Toxic | 1.4 nM | 0.1 µM (≈ 0.0631 µg/mL) | 99% | Active | 
CCCN(CCCCNc1c2ccc(Cl)cc2nc2ccc(OC)cc12)CCCNc1c2ccc(Cl)cc2nc2ccc(OC)cc12 | 319 nM |  | inactive | 5000 nM | 491 nM | 10 µM | 10 | 120 nM | 348 |  | 90% |  | Toxic | 1.4 nM | 1 µM (≈ 0.671 µg/mL) | 99% |  | 
O=C(C1CCCCC1)N1CC(=O)N2CCc3ccccc3C2C1 (stereo not given) |  |  |  |  |  |  |  |  |  |  |  |  |  |  |  |  | Active | 
Nc1nc(N)nc(Nc2ccc([As]3SCC(CO)S3)cc2)n1 (stereo not given) [MELARSOPROL] |  |  |  |  | 4270 nM | 100 µM | >1000 |  | 267 |  |  |  |  | 16 nM | 0.1 µM |  |  | 
COc1ccc2nc3cc(Cl)ccc3c(NCCCCN(CCCNc3c4ccc(Cl)cc4nc4ccc(OC)cc34)C(=O)CNC(=O)[C@H](C)N)c2c1 | 823 nM |  |  | 5000 nM | 491 nM | > 10 µM | >1 | 716 nM | 77 |  | 0% |  | Toxic | 6.4 nM | 10 µM (≈ 7.57 µg/mL) | 16% |  | 700 nM
COc1ccc2nc3cc(Cl)ccc3c(NCCCCCCCCNc3c4ccc(Cl)cc4nc4ccc(OC)cc34)c2c1 | 124 nM | 20% | inactive | 500 nM | 1650 nM | 10 µM | 10 | 115 nM | 191 | 100% | 100% | 19 nM | Toxic | 8.6 nM | 1 µM (≈ 0.628 µg/mL) | 99% |  | 
COc1ccc2nc3cc(Cl)ccc3c(NCCCCCCCCCCNc3c4ccc(Cl)cc4nc4ccc(OC)cc34)c2c1 | 116 nM | 0% | inactive | 500 nM | 3140 nM | 10 µM | 10 | 95 nM | 125 | 100% | 100% | 57 nM | Toxic | 25 nM | 1 µM (≈ 0.656 µg/mL) | 96% |  | 
COc1ccc2nc3cc(Cl)ccc3c(NCCCCN(CCCNc3c4ccc(Cl)cc4nc4ccc(OC)cc34)C(=O)CNC(=O)[C@H](C)NC(=O)OC(C)(C)C)c2c1 | 341 nM |  | inactive | 5000 nM | 270 nM | 10 µM | 10 | 314 nM | 111 |  | 53% |  | Toxic | 2.4 nM | 1 µM (≈ 0.857 µg/mL) | 37% |  | 
COc1ccc2nc3cc(Cl)ccc3c(NCCCCNCCCCCNCCCNc3c4ccc(Cl)cc4nc4ccc(OC)cc34)c2c1 | 129 nM |  |  | 5000 nM | 270 nM | 10 µM | 10 | 125 nM | 140 |  | 66% |  | Toxic | 1.9 nM | 1 µM (≈ 0.714 µg/mL) | 98% | Active | 600 nM
CCN(CC)CCCC(C)Nc1c2ccc(Cl)cc2nc2ccc(OC)cc12 (stereo not given) [QUINACRINE] | 33 nM |  |  |  |  |  |  | 11 nM |  |  |  |  |  |  |  |  |  | 
COc1ccc2nc3cc(Cl)ccc3c(NCCCN3CCN(CCCNc4c5ccc(Cl)cc5nc5ccc(OC)cc45)CC3)c2c1 | 112 nM | 0% | inactive | 5000 nM | 1480 nM | 10 µM | 100 | 64 nM | 836 | 60% | 10% | 17 nM | Toxic | 1.8 nM | 0.1 µM (≈ 0.0684 µg/mL) | 46% |  | 
CCN(CC)CCCC(C)Nc1ccnc2cc(Cl)ccc12 (stereo not given) [CHLOROQUINE] | 293 nM |  |  |  |  |  |  | 10 nM |  |  |  |  |  |  |  |  |  | 
